This is an account of results in ChEMBL document CHEMBL2086325, “Suppression of autoimmune arthritis by Celastrus-derived Celastrol through modulation of pro-inflammatory chemokines” (Bioorg Med Chem, 2012).

Activity calls are given as the source filed them. The rule behind the calls is not given here.

The test system of assay [1] is Rattus norvegicus. The experiment in a line: Antiarthritic effect in Lewis rat adjuvant-induced arthritis model spleen adherent cells restimulated with sonicated Mtb post isolation assessed as reduction in RANTES production at 200 ug, ip starting from arthritis onset and continued uninterrupted until study end by cytokine multiplex assay. Type of assay: functional, organism-based. The method, boiled down: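 Mtb-immunized male Lewis rats were dosed 200 μg/rat i.p. daily from arthritis onset (vehicle: 1.2% DMSO/PBS). Spleen adherent cells were prepared on d 18, plated at 1.5 × 10^6/well in 2% FBS medium and restimulated with sonicated Mtb (10 μg/ml) for 24 h. Supernatant chemokines and cytokines were measured by Luminex multiplex. Mean ± SD of triplicates from 4–5 rats.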

For assay [2], the system named is Rattus norvegicus. The experiment in a line: Antiarthritic effect in Lewis rat adjuvant-induced arthritis model synovial infiltrating cells restimulated with sonicated Mtb post isolation assessed as reduction in GRO/KC production at 200 ug, ip starting from arthritis onset and continued uninterrupted until study end by cytokine multiplex assay. Type of assay: functional, organism-based. The method, boiled down: (§1)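 Male Lewis rats were immunized s.c. with heat-killed Mtb H37Ra (1.5 mg/rat) in mineral oil. From arthritis onset they received 200 μg/rat i.p. daily (DMSO stock diluted in PBS); controls got 1.2% DMSO in PBS. On d 18, draining lymph node or synovial-infiltrating cells were cultured at 1.5 × 10^6/well in 2% FBS medium ± sonicated Mtb (10 μg/ml) for 24 h. Supernatants were analysed by multiplex.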

For assay [3], the system named is Rattus norvegicus. As to the kind of experiment: Antiarthritic effect in Lewis rat adjuvant-induced arthritis model synovial infiltrating cells restimulated with sonicated Mtb post isolation assessed as reduction in RANTES production at 200 ug, ip starting from arthritis onset and continued uninterrupted until study end by cytokine multiplex assay. Type of assay: functional, organism-based. The method, boiled down: as §1

In assay [4] the test system is Rattus norvegicus. The experiment in a line: Increase in CCR1 expression in Lewis rat adjuvant-induced arthritis model spleen adherent cells restimulated with sonicated Mtb post isolation at 200 ug, ip starting from arthritis onset and continued uninterrupted until study end by qPCR relative baseline expression. Type of assay: functional, organism-based. The method, boiled down: (§2)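 From onset of Mtb-induced arthritis, rats received 200 μg/rat i.p. daily or vehicle. Spleen adherent cells harvested on d 18 (1.5–2.0 × 10^6 cells/well) were cultured in medium or with sonicated Mtb (10 μg/ml) for 24 h. Receptor mRNA was quantified by qPCR after TRIzol RNA isolation and cDNA synthesis, normalized to HGPRT and reported as relative message.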
For orientation: Real-time PCR tracks product formation cycle by cycle.

Assay [5] deals with Rattus norvegicus. As to the kind of experiment: Antiarthritic effect in Lewis rat adjuvant-induced arthritis model serum assessed as reduction in IL6 production at 200 ug, ip starting from arthritis onset and continued uninterrupted until study end by cytokine multiplex assay. Type of assay: functional, organism-based. The method, boiled down:
(§3)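 Arthritic Lewis rats (Mtb 1.5 mg s.c. in mineral oil) were given 200 μg/rat i.p. daily from onset until the day before harvest; controls received DMSO/PBS vehicle. On d 18, blood was taken by cardiac puncture after euthanasia and serum stored at −80 °C. Serum pooled from 4 rats was assayed in triplicate by multiplex.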

The species entered for assay [6] is Rattus norvegicus. The experiment in a line: Antiarthritic effect in sonicated Mtb-stimulated spleen adherent cells isolated from Lewis rat adjuvant-induced arthritis model assessed as reduction in TNFalpha production pre-incubated with compound for 30 mins before stimulation with sonicated-Mtb for 48 hrs by multiplex assay. Type of assay: functional, tissue-based.

The species entered for assay [7] is Rattus norvegicus. The experiment in a line: Antiarthritic effect in sonicated Mtb-stimulated spleen adherent cells isolated from Lewis rat adjuvant-induced arthritis model assessed as reduction in RANTES production pre-incubated with compound for 30 mins before stimulation with sonicated-Mtb for 48 hrs by multiplex assay. Type of assay: functional, tissue-based.

The test system of assay [8] is Rattus norvegicus. As to the kind of experiment: Antiarthritic effect in Lewis rat adjuvant-induced arthritis model synovial infiltrating cells restimulated with sonicated Mtb post isolation assessed as reduction in IL-1beta production at 200 ug, ip starting from arthritis onset and continued uninterrupted until study end by cytokine multiplex assay. Type of assay: functional, organism-based. The method, boiled down: as §1

Assay [9] is filed under the species Rattus norvegicus. The experiment in a line: Increase in CCR1 protein surface expression in sonicated Mtb-stimulated spleen adherent cells isolated from Lewis rat adjuvant-induced arthritis model pre-incubated with 0.1 to 0.3 uM compound before stimulation with sonicated Mtb for 24 hrs by flow cytometry. Type of assay: functional, tissue-based. The method, boiled down:
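Spleen adherent cells from arthritic rats were stimulated 24 h with sonicated Mtb in vitro, with or without compound. Cells were detached with TrypLE for 10 min, washed, and surface-stained 30 min with anti-CD11b/c PerCP-eFluor 710 and cross-reactive anti-human CCR1 Alexa Fluor 647. Cells were fixed in 1% formaldehyde and analysed by flow cytometry, with IgG2a/IgG2b isotype controls.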

The species entered for assay [10] is Rattus norvegicus. The experiment in a line: Increase in CCR1 expression in sonicated Mtb-stimulated spleen adherent cells isolated from Lewis rat adjuvant-induced arthritis model pre-incubated with compound before stimulation with sonicated Mtb for 24 hrs by qPCR. Type of assay: functional, tissue-based. The method, boiled down:
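Spleen adherent cells (1.5–2.0 × 10^6 cells/well) came from an untreated arthritic Lewis rat. They were restimulated 24 h with sonicated Mtb (10 μg/ml) with or without compound at 0.1 and 0.3 μM. CCR1 mRNA was measured by qPCR, normalized to HPRT and expressed as relative message.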

Assay [11] relates to Rattus norvegicus. The experiment in a line: Antiarthritic effect in Lewis rat adjuvant-induced arthritis model synovial infiltrating cells restimulated with sonicated Mtb post isolation assessed as reduction in IL6 production at 200 ug, ip starting from arthritis onset and continued uninterrupted until study end by cytokine multiplex assay. Type of assay: functional, organism-based. The method, boiled down:
as §1

The subject of assay [12] is Rattus norvegicus. As to the kind of experiment: Antiarthritic effect in Lewis rat adjuvant-induced arthritis model synovial infiltrating cells restimulated with sonicated Mtb post isolation assessed as reduction in MIP-1alpha production at 200 ug, ip starting from arthritis onset and continued uninterrupted until study end by cytokine multiplex assay. Type of assay: functional, organism-based. The method, boiled down:
as §1

Assay [13] has as its system Rattus norvegicus. As to the kind of experiment: Antiarthritic effect in Lewis rat adjuvant-induced arthritis model synovial infiltrating cells restimulated with sonicated Mtb post isolation assessed as reduction in TNFalpha production at 200 ug, ip starting from arthritis onset and continued uninterrupted until study end by cytokine multiplex assay. Type of assay: functional, organism-based. The method, boiled down: as §1

The subject of assay [14] is Rattus norvegicus. As to the kind of experiment: Antiarthritic effect in Lewis rat adjuvant-induced arthritis model lymph node cells restimulated with sonicated Mtb post isolation assessed as reduction in RANTES production at 200 ug, ip starting from arthritis onset and continued uninterrupted until study end by cytokine multiplex assay. Type of assay: functional, organism-based. The method, boiled down: as §1

The species entered for assay [15] is Rattus norvegicus. The experiment in a line: Antiarthritic effect in IL-1beta-stimulatedspleen adherent cells isolated from Lewis rat adjuvant-induced arthritis model assessed as reduction in MCP1 production pre-incubated with compound for 30 mins before stimulation with IL-1beta for 48 hrs by multiplex assay. As to conditions: Spleen. Type of assay: functional, tissue-based.

The test system of assay [16] is Rattus norvegicus. The experiment in a line: Antiarthritic effect in Lewis rat adjuvant-induced arthritis model spleen adherent cells restimulated with sonicated Mtb post isolation assessed as reduction in CXCR2 expression at 200 ug, ip starting from arthritis onset and continued uninterrupted until study end by qPCR. Type of assay: functional, organism-based. The method, boiled down:
as §2

Assay [17] has as its system Rattus norvegicus. The experiment in a line: Antiarthritic effect in Lewis rat adjuvant-induced arthritis model serum assessed as reduction in RANTES production at 200 ug, ip starting from arthritis onset and continued uninterrupted until study end by cytokine multiplex assay. Type of assay: functional, organism-based. The method, boiled down:
as §3

For assay [18], the system named is Rattus norvegicus. The experiment in a line: Antiarthritic effect in Lewis rat adjuvant-induced arthritis model synovial infiltrating cells restimulated with sonicated Mtb post isolation assessed as reduction in MCP1 production at 200 ug, ip starting from arthritis onset and continued uninterrupted until study end by cytokine multiplex assay. Type of assay: functional, organism-based. The method, boiled down:
as §1

In assay [19] the test system is Rattus norvegicus. The experiment in a line: Antiarthritic effect in Lewis rat adjuvant-induced arthritis model serum assessed as reduction in GRO/KC production at 200 ug, ip starting from arthritis onset and continued uninterrupted until study end by cytokine multiplex assay. Type of assay: functional, organism-based. The method, boiled down:
as §3

The test system of assay [20] is Rattus norvegicus. As to the kind of experiment: Antiarthritic effect in Lewis rat adjuvant-induced arthritis model lymph node cells restimulated with sonicated Mtb post isolation assessed as reduction in IL-1beta production at 200 ug, ip starting from arthritis onset and continued uninterrupted until study end by cytokine multiplex assay. Type of assay: functional, organism-based. The method, boiled down: as §1

The species named for assay [21] is Rattus norvegicus. The experiment in a line: Antiarthritic effect in sonicated Mtb-stimulated spleen adherent cells isolated from Lewis rat adjuvant-induced arthritis model assessed as reduction in IL6 production pre-incubated with compound for 30 mins before stimulation with sonicated-Mtb for 48 hrs by multiplex assay. Type of assay: functional, tissue-based.

On to `CC1=C(O)C(=O)C=C2C1=CC=C1[C@@]2(C)CC[C@@]2(C)[C@@H]3C[C@](C)(C(=O)O)CC[C@]3(C)CC[C@]12C` [CELASTROL], for which the outcome with Rattus norvegicus [1], in the assay with Rattus norvegicus [4], in the assay filed under Rattus norvegicus [9], in the assay with Rattus norvegicus [16], in the assay on Rattus norvegicus [17] and in the assay with Rattus norvegicus [19] was Active. The outcome with Rattus norvegicus [2], in the assay on Rattus norvegicus [3], in the assay with Rattus norvegicus [5], in the assay with Rattus norvegicus [8], in the assay on Rattus norvegicus [11] and in the assay on Rattus norvegicus [12] was inactive. The outcome in the assay with Rattus norvegicus [13], in the assay with Rattus norvegicus [14], with Rattus norvegicus [18] and in the assay with Rattus norvegicus [20] was inactive. In addition, the Activity result in the assay listed under Rattus norvegicus [6], in the assay filed under Rattus norvegicus [7], in the assay filed under Rattus norvegicus [10], in the assay listed under Rattus norvegicus [15] and in the assay filed under Rattus norvegicus [21] was “Dose-dependent effect” each time.
